Measurements published in ChEMBL document CHEMBL1151692, “Substituted hippurates and hippurate analogs as substrates and inhibitors of peptidylglycine alpha-hydroxylating monooxygenase (PHM)” (Bioorg Med Chem, 2008).
Activity calls are given as the source filed them. The calls are words filed in the database; no cut-off is given here.

How the values were obtained:
[1] = molecular target: peptidylglycine alpha-amidating monooxygenase (Rattus norvegicus) (UniProt P14925); experiment: Inhibition of rat peptidylamidoglycolate lyase assessed as ascorbate-independent dealkylation of alpha-hydroxy-hipurate; set-up: concentration or dose not given beside the values; conditions: concentration not given here
[2] = molecular target: T1, Peptidylglycine alpha-amidating monooxygenase (Rattus norvegicus) (UniProt P14925); experiment: Inhibition of rat recombinant peptidylglycine alpha-amidating monooxygenase assessed as inhibition of oxygen consumption at 0.9 mM
T1 sequence (whole entry): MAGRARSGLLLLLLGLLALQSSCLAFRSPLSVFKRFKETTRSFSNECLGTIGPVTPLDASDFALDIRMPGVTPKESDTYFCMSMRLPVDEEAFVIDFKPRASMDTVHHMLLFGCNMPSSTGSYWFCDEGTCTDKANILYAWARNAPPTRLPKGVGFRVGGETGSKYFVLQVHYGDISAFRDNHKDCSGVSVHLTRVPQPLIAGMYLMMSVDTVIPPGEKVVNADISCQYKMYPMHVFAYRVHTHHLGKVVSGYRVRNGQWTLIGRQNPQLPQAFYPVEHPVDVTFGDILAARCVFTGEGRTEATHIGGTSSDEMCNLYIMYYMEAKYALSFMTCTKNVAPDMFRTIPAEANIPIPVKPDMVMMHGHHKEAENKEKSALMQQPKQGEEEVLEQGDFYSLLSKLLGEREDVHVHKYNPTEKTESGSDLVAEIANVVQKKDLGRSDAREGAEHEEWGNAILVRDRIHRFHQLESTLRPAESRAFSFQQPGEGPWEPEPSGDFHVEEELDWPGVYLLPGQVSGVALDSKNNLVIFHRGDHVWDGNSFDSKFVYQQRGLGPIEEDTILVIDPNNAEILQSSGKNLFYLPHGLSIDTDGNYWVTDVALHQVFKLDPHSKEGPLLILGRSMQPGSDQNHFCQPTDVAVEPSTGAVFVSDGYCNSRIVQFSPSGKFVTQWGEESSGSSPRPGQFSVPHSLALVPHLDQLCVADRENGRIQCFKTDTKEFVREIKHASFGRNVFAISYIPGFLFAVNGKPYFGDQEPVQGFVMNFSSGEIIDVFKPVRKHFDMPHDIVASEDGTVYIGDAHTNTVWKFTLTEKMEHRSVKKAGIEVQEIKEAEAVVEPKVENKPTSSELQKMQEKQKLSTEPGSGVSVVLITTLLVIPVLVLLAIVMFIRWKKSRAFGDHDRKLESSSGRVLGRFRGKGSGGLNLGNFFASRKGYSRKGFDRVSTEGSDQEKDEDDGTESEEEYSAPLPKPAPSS

[3] = molecular target: T1, Peptidylglycine alpha-amidating monooxygenase (Rattus norvegicus); experiment: Inhibition of recombinant rat peptidylglycine alpha-amidating monooxygenase assessed as inhibition of oxygen consumption at 28 mM
[4] = molecular target: T1, Peptidylglycine alpha-amidating monooxygenase (Rattus norvegicus); experiment: Inhibition of recombinant rat peptidylglycine alpha-amidating monooxygenase assessed as inhibition of oxygen consumption of N-octanoylglycine at 28 mM
Outline: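 Recombinant type A rat medullary thyroid carcinoma bifunctional PAM (15–50 μg) added to 100 mM MES/NaOH pH 6.0, 30 mM NaCl, 1% ethanol, 0.001% Triton X-100, 10 μg/mL catalase, 1.0 μM Cu(NO3)2, ascorbate, 200 μM N-octanoylglycine as substrate, and 28 mM test compound. The read-out is the initial rate of O2 consumption on an oxygen monitor at 37 °C.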

DU-145 [5] = experiment: Antiproliferative activity against human DU145 cells at 10 uM after 48 hrs by trypan blue assay; assay type: functional, cell-based
Outline: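 DU 145 cells plated at 50,000 per well, allowed 24 h to adhere, then given medium containing 10 μM 4-HPR as positive control. Viable cells counted by trypan blue exclusion on a hemacytometer, with growth read at 48 h.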

DU-145 [6] = experiment: Antiproliferative activity against human DU145 cells at greater than 500 uM by trypan blue assay; assay type: functional, cell-based
[7] = molecular target: T1, Peptidylglycine alpha-amidating monooxygenase (Rattus norvegicus); experiment: Inhibition of rat recombinant peptidylglycine alpha-amidating monooxygenase assessed as inhibition of N-dansyl-Tyr-Val-Gly amidation
[8] = molecular target: T1, Peptidylglycine alpha-amidating monooxygenase (Rattus norvegicus); experiment: Inhibition of rat recombinant peptidylglycine alpha-amidating monooxygenase in presence of DMSO
DU-145 [9] = experiment: Antiproliferative activity against human DU145 cells at 100 uM by trypan blue assay; assay type: functional
[10] = substrate: O=C(O)CNC(=O)c1ccccc1I; experiment: (§1) Activity of rat recombinant peptidylglycine alpha-amidating monooxygenase assessed as stimulation of oxygen consumption
[11] = substrate: O=C(O)CNC(=O)/C=C/c1ccco1; experiment: as §1
[12] = substrate: O=C(O)CNC(=S)CCc1ccccc1; experiment: as §1
[13] = substrate: O=C(O)CNC(=O)CCCCc1ccccc1; experiment: as §1
[14] = substrate: O=C(O)CNC(=O)c1ccc(C(F)(F)F)cc1; experiment: as §1
[15] = substrate: O=C(O)CNC(=O)c1ccc(Br)cc1; experiment: as §1
[16] = substrate: O=C(O)CNC(=O)CNC(=O)CCl; experiment: as §1
[17] = substrate: O=C(O)CNC(=O)C1CC1c1ccccc1; experiment: as §1
[18] = substrate: O=C(O)CNC(=O)[C@@H]1CCC(=O)N1; experiment: as §1
[19] = substrate: O=C(O)CNC(=O)/C=C/c1ccccc1; experiment: as §1
[20] = substrate: O=C(O)CNC(=S)Cc1ccccc1; experiment: as §1
[21] = substrate: O=C(O)CNC(=O)Nc1ccccc1; experiment: as §1
[22] = substrate: O=C(O)CNC(=O)SCc1ccccc1; experiment: as §1
[23] = substrate: Nc1ccccc1C(=O)NCC(=O)O; experiment: as §1
[24] = substrate: O=C(O)CNC(=O)c1ccc(Cl)cc1; experiment: as §1
[25] = substrate: O=C(O)CNC(=O)c1cccc(Cl)c1; experiment: as §1
[26] = substrate: COc1ccc(C(=O)NCC(=O)O)cc1; experiment: as §1
[27] = substrate: O=C(O)CNC(=O)CCCCCc1ccccc1; experiment: as §1
[28] = substrate: Cc1ccccc1C(=O)NCC(=O)O; experiment: as §1
[29] = substrate: C[C@@H](NC(=O)c1ccccc1)C(=O)O; experiment: as §1
[30] = substrate: Nc1ccc(C(=O)NCC(=O)O)cc1; experiment: as §1
[31] = substrate: O=C(O)CNC(=O)c1ccc(O)cc1; experiment: as §1
[32] = substrate: CCCc1ccc(C(=O)NCC(=O)O)cc1; experiment: as §1
[33] = substrate: O=C(O)CNC(=O)c1ccco1; experiment: as §1
[34] = substrate: O=C(O)CNC(=O)c1ccc([N+](=O)[O-])cc1; experiment: as §1
[35] = substrate: O=C(O)CNC(=O)CNC(=O)c1ccc([N+](=O)[O-])cc1; experiment: as §1
[36] = substrate: Cc1cccc(C(=O)NCC(=O)O)c1; experiment: as §1
[37] = substrate: O=C(O)CNC(=O)CCCCCCCc1ccccc1; experiment: as §1
[38] = substrate: O=C(O)CNC(=O)OCc1ccccc1; experiment: as §1
[39] = substrate: O=C(O)CNC(=O)CCc1ccccc1; experiment: as §1
[40] = substrate: CCc1ccc(C(=O)NCC(=O)O)cc1; experiment: as §1
[41] = substrate: Cc1ccc(C(=O)NCC(=O)O)cc1; experiment: as §1
[42] = substrate: O=C(O)CNC(=O)CNC(=O)CNC(=O)c1ccccc1; experiment: as §1
[43] = substrate: O=C(O)CNC(=O)c1ccccc1O; experiment: as §1
[44] = substrate: O=C(O)CNC(=O)CNC(=O)c1ccccc1; experiment: as §1

O=C(NCP(=O)(O)O)c1cccnc1
inhibition [1]: < 5% | Activity [2]: Active | Activity [3]: Active | Activity [4]: inactive

CC1=C(/C=C/C(C)=C/C=C/C(C)=C/C(=O)Nc2ccc(O)cc2)C(C)(C)CCC1
Activity (DU-145 [5]): Active

O=C(O)CSC(=S)Cc1ccccc1
inhibition [1]: < 5% | Activity (DU-145 [6]): Active | Kis [7]: 7.9 µM | Kis [8]: 13 µM

CCOC(=O)CSC(=S)c1ccc(C)cc1
inhibition [1]: < 5% | inhibition at 100 µM (DU-145 [9]): ≤ 10%

B1: Peptidylglycine alpha-amidating monooxygenase (Rattus norvegicus), P14925 (protein)
chain: MAGRARSGLLLLLLGLLALQSSCLAFRSPLSVFKRFKETTRSFSNECLGTIGPVTPLDASDFALDIRMPGVTPKESDTYFCMSMRLPVDEEAFVIDFKPRASMDTVHHMLLFGCNMPSSTGSYWFCDEGTCTDKANILYAWARNAPPTRLPKGVGFRVGGETGSKYFVLQVHYGDISAFRDNHKDCSGVSVHLTRVPQPLIAGMYLMMSVDTVIPPGEKVVNADISCQYKMYPMHVFAYRVHTHHLGKVVSGYRVRNGQWTLIGRQNPQLPQAFYPVEHPVDVTFGDILAARCVFTGEGRTEATHIGGTSSDEMCNLYIMYYMEAKYALSFMTCTKNVAPDMFRTIPAEANIPIPVKPDMVMMHGHHKEAENKEKSALMQQPKQGEEEVLEQGDFYSLLSKLLGEREDVHVHKYNPTEKTESGSDLVAEIANVVQKKDLGRSDAREGAEHEEWGNAILVRDRIHRFHQLESTLRPAESRAFSFQQPGEGPWEPEPSGDFHVEEELDWPGVYLLPGQVSGVALDSKNNLVIFHRGDHVWDGNSFDSKFVYQQRGLGPIEEDTILVIDPNNAEILQSSGKNLFYLPHGLSIDTDGNYWVTDVALHQVFKLDPHSKEGPLLILGRSMQPGSDQNHFCQPTDVAVEPSTGAVFVSDGYCNSRIVQFSPSGKFVTQWGEESSGSSPRPGQFSVPHSLALVPHLDQLCVADRENGRIQCFKTDTKEFVREIKHASFGRNVFAISYIPGFLFAVNGKPYFGDQEPVQGFVMNFSSGEIIDVFKPVRKHFDMPHDIVASEDGTVYIGDAHTNTVWKFTLTEKMEHRSVKKAGIEVQEIKEAEAVVEPKVENKPTSSELQKMQEKQKLSTEPGSGVSVVLITTLLVIPVLVLLAIVMFIRWKKSRAFGDHDRKLESSSGRVLGRFRGKGSGGLNLGNFFASRKGYSRKGFDRVSTEGSDQEKDEDDGTESEEEYSAPLPKPAPSS
Km [10]: 3400 µM | Km [11]: 1200 µM | Km [12]: 38 µM | Km [13]: 150 µM | Km [14]: 770 µM | Km [15]: 520 µM | Km [16]: 420 µM | Km [17]: 900 µM | Km [18]: 310 µM | Km [19]: 230 µM | Km [20]: 24 µM | Km [21]: 360 µM | Km [22]: 59 µM | Km [23]: 1400 µM | Km [24]: 620 µM | Km [25]: 2200 µM | Km [26]: 820 µM | Km [27]: 51 µM | Km [28]: 4300 µM | Km [29]: 84000 µM | Km [30]: 2600 µM | Km [31]: 1700 µM | Km [32]: 1200 µM | Km [33]: 2700 µM | Km [34]: 470 µM | Km [35]: 110 µM | Km [36]: 1400 µM | Km [37]: 100 µM | Km [38]: 590 µM | Km [39]: 940 µM | Km [40]: 1200 µM | Km [41]: 1800 µM | Km [42]: 310 µM | Km [43]: 860 µM | Km [44]: 78 µM
